# Published values gathered from unrelated publications.
SMILES,test,system,setting,logP
CS(=O)(=O)N1CCN(Cc2cc3nc(-c4cccc5[nH]ncc45)nc(N4CCOCC4)c3s2)CC1,,,,3.22
CNCc1cc(-c2ccccc2F)n(S(=O)(=O)c2cccnc2)c1,,,,2.74
CC(=O)NCN1N=C(C)C(=NNn2c(-c3ccccc3)nc3ccccc3c2=O)C1=O,,,,2.24
CNC(=O)c1ccccc1Sc1ccc2c(/C=C/c3ccccn3)n[nH]c2c1,,,,3.1
CC1=NN(CNc2c(O)c(S(=O)(=O)O)cc3ccccc23)C(=O)C1=NNn1c(-c2ccccc2)nc2ccccc2c1=O,,,,5.01
O=C(O)CCCNC(=O)c1ccc(O)c2ncccc12,,,,0.71
CC1=NN(CNC(=O)c2ccccc2)C(=O)C1=NNn1c(-c2ccccc2)nc2ccccc2c1=O,,,,4.09
CC(=O)N1N=C(c2cccc(O)c2)CC1c1ccc(Cl)cc1 (stereo not shown),potentiometric,,,2.98
O=c1[nH]cc(F)c(=O)[nH]1,shake flask,water,24 h,-0.46
N#Cc1[nH]nnc1-c1cc(Cl)cc(/C=C/c2cccc(C(F)(F)F)c2)c1,potentiometric,,,5.4
O=C(c1cc(Cc2n[nH]c(=O)c3ccccc23)ccc1F)N1CCN(C(=O)C2CC2)CC1,,,,1.55
CC1=NN(CNc2ccc(C(=O)O)cc2)C(=O)C1=NNn1c(-c2ccccc2)nc2ccccc2c1=O,,,,4.15
Cc1cc(Cl)cc(S(C)(=O)=O)c1NC(=O)c1cc(Br)nn1-c1ncccc1Cl,potentiometric,,,4.34
N#Cc1[nH]nnc1-c1cccc(OCc2cc(C(F)(F)F)ccc2C(F)(F)F)c1,potentiometric,,,5.5
C=C[C@H]1C[N@]2CC[C@H]1C[C@@H]2C(O)c1ccnc2ccc(OC)cc12 (stereo partly shown),,water,,3.17
C=C(C)[C@@H]1CCC(C)=C[C@H]1c1c(O)cc(CCCCC)cc1O,,,,7.11
